According to ChEMBL document CHEMBL4619818, “Mining Public Domain Data to Develop Selective DYRK1A Inhibitors” (ACS Med Chem Lett, 2020):
In brackets after ≈: the same amount, converted by molar mass.

How the values were obtained:
[1] = biological target: T1, Dual specificity tyrosine-phosphorylation-regulated kinase 1A (Homo sapiens, UniProt Q13627); test: Inhibition of recombinant human DYRK1A (129 to 509 residues) expressed in mammalian expression system at 1 uM by DiscoverX competition binding assay relative to control
Method in brief: (§1)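 Competition binding assay with test compound at 1 µM inhibitor concentration. Result expressed as percent inhibition, single determination (n=1). The kinome-wide panel also gave a selectivity score, S-Score(40).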

[2] = biological target: Cyclin-dependent kinase 2 (Homo sapiens) (UniProt P24941); test: Inhibition of recombinant human full length CDK2 (1 to 298 residues) expressed in bacterial expression system at 1 uM by DiscoverX competition binding assay relative to control; method in brief: as §1
[3] = biological target: Dual specificity protein kinase CLK1 (Homo sapiens) (UniProt P49759); test: Inhibition of recombinant human full length CLK1 (1 to 484 residues) expressed in bacterial expression system at 1 uM by DiscoverX competition binding assay relative to control; method in brief: as §1
[4] = biological target: T1, Dual specificity tyrosine-phosphorylation-regulated kinase 1A; test: Inhibition of recombinant human N-terminal Hex-tagged DYRK1A (127 to 485 residues) expressed in Escherichia coli BL21 (DE3) incubated for 1.5 hrs by TR-FRET assay
[5] = biological target: Glycogen synthase kinase-3 beta (Homo sapiens) (UniProt P49841); test: Inhibition of recombinant human full length GSK3beta (1 to 433 residues) expressed in mammalian expression system at 1 uM by DiscoverX competition binding assay relative to control; method in brief: as §1
[6] = Thermodynamic solubility of compound at pH 6.8; format: physicochemical; conditions: buffer, read-out: Therm_solubility
Method in brief: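 Thermodynamic (intrinsic) solubility by shake-flask method in PBS buffer at pH 6.8. Reported in mg/mL from a single experiment.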

[7] = Metabolic stability in rat liver microsomes assessed as intrinsic clearance; format: ADME, Microsome; conditions: read-out: CLH
Method in brief: (§2)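 Microsomal incubations with human or rat liver microsomes. Intrinsic clearance given in µL/min/mg; values are the mean of n = 2.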

[8] = biological target: Dual specificity protein kinase CLK2 (Homo sapiens) (UniProt P49760); test: Inhibition of recombinant human partial length CLK2 (144 to 484 residues) expressed in bacterial expression system at 1 uM by DiscoverX competition binding assay relative to control; method in brief: as §1
[9] = biological target: Dual specificity protein kinase CLK3 (Homo sapiens) (UniProt P49761); test: Inhibition of recombinant human full length CLK3 (1 to 490 residues) expressed in bacterial expression system at 1 uM by DiscoverX competition binding assay relative to control; method in brief: as §1
[10] = biological target: Dual specificity tyrosine-phosphorylation-regulated kinase 1B (Homo sapiens) (UniProt Q9Y463); test: Inhibition of recombinant human full length DYRK1B (1 to 629 residues) expressed in bacterial expression system at 1 uM by DiscoverX competition binding assay relative to control; method in brief: as §1
[11] = Apparent permeability from basolateral to apical side in dog MDCK-MDR1 cells; format: ADME, cell-based, Canis lupus familiaris
Method in brief: (§3)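 MDCK cells transfected with human MDR1 gene. Apparent permeability coefficient (Papp, 10^-6 cm/s) measured across the cell layer in each direction, apical to basolateral and basolateral to apical. Mean values reported; efflux ratio taken as Papp B2A / Papp A2B.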

[12] = Apparent permeability from apical to basolateral side in dog MDCK-MDR1 cells; format: ADME, cell-based, Canis lupus familiaris; method in brief: as §3
[13] = Efflux ratio of apparent permeability from basolateral to apical side over apical to basolateral side in dog MDCK-MDR1 cells; format: ADME, cell-based, Canis lupus familiaris
Method in brief: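 MDCK cells transfected with human MDR1 gene (Cyprotex assay); permeability coefficient (Papp) measured in both directions, apical to basolateral and basolateral to apical; efflux ratio taken as mean Papp B2A divided by mean Papp A2B.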

[14] = biological target: T2, Dual specificity tyrosine-phosphorylation-regulated kinase 2 (Homo sapiens) (UniProt Q92630); test: Inhibition of recombinant human full length DYRK2 (1 to 528 residues) expressed in mammalian expression system at 1 uM by DiscoverX competition binding assay relative to control; method in brief: as §1
T2 sequence (whole entry): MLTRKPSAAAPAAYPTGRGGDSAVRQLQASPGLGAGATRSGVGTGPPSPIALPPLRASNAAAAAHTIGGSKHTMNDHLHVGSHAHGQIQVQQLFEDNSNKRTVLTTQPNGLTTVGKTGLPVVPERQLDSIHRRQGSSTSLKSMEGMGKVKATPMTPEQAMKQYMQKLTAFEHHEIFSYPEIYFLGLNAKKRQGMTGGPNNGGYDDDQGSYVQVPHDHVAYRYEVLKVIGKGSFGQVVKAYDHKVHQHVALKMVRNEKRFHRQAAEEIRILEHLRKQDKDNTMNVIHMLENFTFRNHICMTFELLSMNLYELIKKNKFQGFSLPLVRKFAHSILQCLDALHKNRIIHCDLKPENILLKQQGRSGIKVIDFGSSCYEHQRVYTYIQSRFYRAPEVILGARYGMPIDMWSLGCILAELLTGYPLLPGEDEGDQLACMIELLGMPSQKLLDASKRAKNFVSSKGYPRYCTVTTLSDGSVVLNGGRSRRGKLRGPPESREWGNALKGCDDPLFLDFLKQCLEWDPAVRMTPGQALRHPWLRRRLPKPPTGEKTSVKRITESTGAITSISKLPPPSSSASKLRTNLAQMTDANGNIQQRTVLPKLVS

[15] = Metabolic stability in human liver microsomes assessed as intrinsic clearance; format: ADME, Microsome; conditions: read-out: CLH; method in brief: as §2
[16] = biological target: T1, Dual specificity tyrosine-phosphorylation-regulated kinase 1A; test: Inhibition of DYRK1A (unknown origin) at 1 uM by PanQinase assay relative to control
[17] = biological target: Cyclin-dependent kinase 2 (Homo sapiens) (UniProt P24941); test: Inhibition of CDK2 (unknown origin) at 1 uM by PanQinase assay relative to control
[18] = biological target: T1, Dual specificity tyrosine-phosphorylation-regulated kinase 1A; test: Binding affinity to DYRK1A (unknown origin) assessed as dissociation constant measured for 60 to 300 sec by SPR analysis

Sequence of Dual specificity protein kinase CLK3 (Homo sapiens) (P49761 whole entry, looked up, the tested form may be a part): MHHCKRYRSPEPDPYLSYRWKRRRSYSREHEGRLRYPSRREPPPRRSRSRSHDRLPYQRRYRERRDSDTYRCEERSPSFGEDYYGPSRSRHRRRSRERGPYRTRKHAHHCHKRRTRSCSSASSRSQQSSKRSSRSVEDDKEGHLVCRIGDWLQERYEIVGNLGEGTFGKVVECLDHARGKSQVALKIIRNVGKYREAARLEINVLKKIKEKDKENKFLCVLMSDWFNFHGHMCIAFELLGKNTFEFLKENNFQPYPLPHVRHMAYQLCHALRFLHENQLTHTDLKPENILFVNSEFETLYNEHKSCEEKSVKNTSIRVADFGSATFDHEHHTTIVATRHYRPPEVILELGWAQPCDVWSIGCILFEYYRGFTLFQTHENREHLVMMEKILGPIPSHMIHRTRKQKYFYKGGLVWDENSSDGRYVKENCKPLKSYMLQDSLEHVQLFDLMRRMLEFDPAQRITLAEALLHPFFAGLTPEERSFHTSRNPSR
Sequence of Dual specificity protein kinase CLK1 (Homo sapiens) (P49759 whole entry, looked up, the tested form may be a part): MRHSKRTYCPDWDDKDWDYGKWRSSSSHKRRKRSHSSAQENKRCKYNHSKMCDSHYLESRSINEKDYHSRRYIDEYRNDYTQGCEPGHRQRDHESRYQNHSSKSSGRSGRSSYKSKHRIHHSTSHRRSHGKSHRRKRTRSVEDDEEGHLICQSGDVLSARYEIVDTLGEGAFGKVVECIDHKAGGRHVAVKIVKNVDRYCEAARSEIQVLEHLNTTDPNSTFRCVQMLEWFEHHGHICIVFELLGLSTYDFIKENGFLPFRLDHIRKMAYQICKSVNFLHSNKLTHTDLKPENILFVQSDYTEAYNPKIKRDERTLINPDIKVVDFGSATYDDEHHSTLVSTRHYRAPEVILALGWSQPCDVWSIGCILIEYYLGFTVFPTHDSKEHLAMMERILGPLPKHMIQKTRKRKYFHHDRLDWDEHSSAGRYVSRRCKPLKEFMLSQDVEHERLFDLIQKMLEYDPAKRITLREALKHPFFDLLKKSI
Sequence of Dual specificity protein kinase CLK2 (Homo sapiens) (P49760 whole entry, looked up, the tested form may be a part): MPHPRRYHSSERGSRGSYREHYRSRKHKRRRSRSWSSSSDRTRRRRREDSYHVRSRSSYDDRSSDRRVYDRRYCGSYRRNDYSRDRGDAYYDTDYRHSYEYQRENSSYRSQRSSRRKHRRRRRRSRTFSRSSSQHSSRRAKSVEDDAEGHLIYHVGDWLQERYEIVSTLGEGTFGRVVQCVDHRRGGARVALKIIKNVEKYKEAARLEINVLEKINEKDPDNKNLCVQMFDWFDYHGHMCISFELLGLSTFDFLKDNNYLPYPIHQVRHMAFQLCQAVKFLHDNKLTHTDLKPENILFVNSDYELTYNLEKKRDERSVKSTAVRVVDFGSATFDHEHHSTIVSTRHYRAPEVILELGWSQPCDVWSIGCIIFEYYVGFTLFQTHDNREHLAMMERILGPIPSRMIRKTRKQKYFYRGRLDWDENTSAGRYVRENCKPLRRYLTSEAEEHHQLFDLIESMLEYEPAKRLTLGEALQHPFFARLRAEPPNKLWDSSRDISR
Sequence of Dual specificity tyrosine-phosphorylation-regulated kinase 1B (Homo sapiens) (Q9Y463 whole entry, looked up, the tested form may be a part): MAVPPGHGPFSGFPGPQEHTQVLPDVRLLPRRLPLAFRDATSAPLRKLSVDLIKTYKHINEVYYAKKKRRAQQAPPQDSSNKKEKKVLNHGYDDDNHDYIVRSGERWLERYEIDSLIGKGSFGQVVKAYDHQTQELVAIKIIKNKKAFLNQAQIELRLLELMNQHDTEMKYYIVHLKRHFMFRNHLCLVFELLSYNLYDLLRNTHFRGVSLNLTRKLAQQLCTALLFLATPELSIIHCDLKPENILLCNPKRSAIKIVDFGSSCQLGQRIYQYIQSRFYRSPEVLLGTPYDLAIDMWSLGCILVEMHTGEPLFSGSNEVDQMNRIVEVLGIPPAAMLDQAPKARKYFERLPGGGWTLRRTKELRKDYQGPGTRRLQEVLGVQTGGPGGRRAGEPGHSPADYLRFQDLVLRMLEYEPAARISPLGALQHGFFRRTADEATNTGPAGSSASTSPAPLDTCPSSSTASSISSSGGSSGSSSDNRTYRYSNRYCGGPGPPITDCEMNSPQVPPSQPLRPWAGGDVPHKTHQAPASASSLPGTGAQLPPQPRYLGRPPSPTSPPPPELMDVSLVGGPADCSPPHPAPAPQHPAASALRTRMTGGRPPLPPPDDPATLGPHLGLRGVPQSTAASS
Sequence of Glycogen synthase kinase-3 beta (Homo sapiens) (P49841 whole entry, looked up, the tested form may be a part): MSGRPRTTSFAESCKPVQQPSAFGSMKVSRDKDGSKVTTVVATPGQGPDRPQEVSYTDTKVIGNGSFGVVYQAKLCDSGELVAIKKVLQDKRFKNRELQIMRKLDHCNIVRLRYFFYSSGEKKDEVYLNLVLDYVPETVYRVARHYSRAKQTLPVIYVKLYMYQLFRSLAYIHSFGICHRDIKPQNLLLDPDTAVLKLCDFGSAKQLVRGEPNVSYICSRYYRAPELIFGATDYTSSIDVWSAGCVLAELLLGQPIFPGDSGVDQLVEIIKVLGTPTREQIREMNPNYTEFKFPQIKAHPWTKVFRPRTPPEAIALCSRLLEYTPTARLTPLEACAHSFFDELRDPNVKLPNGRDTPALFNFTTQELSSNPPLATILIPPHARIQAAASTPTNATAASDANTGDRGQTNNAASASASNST

Cc1cccc(N(C)c2nccc(-c3cnn4ncccc34)n2)c1
inhibition [1]: 65% | inhibition [2]: 12% | inhibition [3]: 59% | IC50 [4]: 76 nM | inhibition [5]: 4% | solubility thermodynamic [6]: 10 µg/mL (≈ 31.6 µM) | microsomal CLint [7]: 805 µL/min/mg | inhibition [8]: 59% | inhibition [9]: 6% | inhibition [10]: 0% | Papp B→A [11]: 20.1 ×10⁻⁶ cm/s | Papp A→B [12]: 20.9 ×10⁻⁶ cm/s | efflux ratio [13]: 0.96 | inhibition [14]: 19% | microsomal CLint [15]: 75 µL/min/mg

COc1cccc(Nc2nccc(-c3cnn4ncccc34)n2)c1 [PYRAZOLOPYRIDAZINE 1]
IC50 [4]: 12 nM

N#Cc1ccc(Nc2nccc(-c3cnn4ncccc34)n2)cc1
IC50 [4]: 103 nM

CN(c1ccccc1)c1nccc(-c2cnn3ncccc23)n1
inhibition [16]: 79% | IC50 [4]: 186 nM | inhibition [17]: 33%

COc1cccc(N(C)c2nccc(-c3cnn4ncccc34)n2)c1
IC50 [4]: 97 nM

COc1ccccc1Nc1nccc(-c2cnn3ncccc23)n1
IC50 [4]: 137 nM

N#Cc1cccc(Nc2nccc(-c3cnn4ncccc34)n2)c1 [GW778894X]
IC50 [4]: 5 nM

Cc1cccc(Nc2nccc(-c3cnn4ncccc34)n2)c1
IC50 [4]: 7 nM | Kd [18]: 8.9 nM

Cc1ccccc1Nc1nccc(-c2cnn3ncccc23)n1
IC50 [4]: 64 nM

c1ccc(Nc2nccc(-c3cnn4ncccc34)n2)cc1
inhibition [16]: 97% | IC50 [4]: 38 nM | inhibition [17]: 98%
